Test results: ChEMBL document CHEMBL4028867, “Design, Synthesis, and Characterization of N-Oxide-Containing Heterocycles with in Vivo Sterilizing Antitubercular Activity” (J Med Chem, 2017)
≈ marks a conversion by molar mass, not a printed value. Calls of active or inactive are those of the source. The rule behind the calls is not given here.

Assays:
[1] = target: Cytochrome P450 3A4 (Homo sapiens, UniProt P08684); assay: Inhibition of CYP3A4 in human liver microsomes in presence of NADPH by LC-MS/MS analysis; type: ADME
[2] = tested on: Mycobacterium tuberculosis; assay: Up-regulation of […] gene EF-G in Mycobacterium tuberculosis H37Rv at 2 times MIC90 after 4 hrs by microarray analysis; type: functional
[3] = tested on: Mycobacterium tuberculosis; assay: Antitubercular activity against Mycobacterium tuberculosis H37Rv ATCC 27294 in presence of 10% fetal bovine serum; type: functional
[4] = tested on: Mycobacterium tuberculosis; assay: Downregulation of hspR gene in Mycobacterium tuberculosis H37Rv at 2 times MIC90 after 4 hrs by microarray analysis; type: functional
[5] = tested on: Mycobacterium tuberculosis; assay: Up-regulation of […] gene EF-Tu in Mycobacterium tuberculosis H37Rv at 2 times MIC90 after 4 hrs by microarray analysis; type: functional
[6] = tested on: Escherichia coli; assay: Antimicrobial activity against Escherichia coli ATCC 25922 at 200 uM incubated for 16 hrs; type: functional
[7] = tested on: Mus musculus; assay: Toxicity in BALB/c mouse assessed as change in heart weight at 200 mg/kg, po qd administered via gavage after 10 days; type: organism-based; details: in vivo, 240 h
How it was run: (§1)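 Mice given one daily oral gavage dose of 200 mg/kg body weight for 10 days with daily behavioural monitoring (hippocratic screening); heart, lung, spleen, kidney and liver weights compared with controls by ANOVA and Dunnett's test, p < 0.05.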

[8] = tested on: Mus musculus; assay: Toxicity in BALB/c mouse assessed as change in kidney weight at 200 mg/kg, po qd administered via gavage after 10 days; type: organism-based; details: in vivo, 240 h; how it was run: as §1
[9] = tested on: Mycobacterium tuberculosis; assay: Antitubercular activity against replicating stage Mycobacterium tuberculosis H37Rv ATCC 27294 after 7 days by Resazurin microtiter assay; type: functional; details: H37Rv ATCC 27294, 168 h
[10] = tested on: Mycobacterium tuberculosis; assay: Antitubercular activity against Mycobacterium tuberculosis H37Rv ATCC 27294 under acidic pH 6 condition; type: functional
[11] = tested on: Mycobacterium tuberculosis; assay: Antitubercular activity against Mycobacterium tuberculosis H37Rv ATCC 27294 under normal pH 6.8 condition; type: functional
[12] = tested on: Mus musculus; assay: Toxicity in BALB/c mouse assessed as behavioral parameter changes (hippocratic screening) at 200 mg/kg, po qd administered via gavage after 10 days; type: organism-based; details: in vivo, 240 h; how it was run: as §1
[13] = tested on: Mycobacterium tuberculosis; assay: Growth inhibition of Mycobacterium tuberculosis H37Rv exposed to plasma from BALB/c mouse treated with 300 mg/kg, po administered through microemulsion vehicle as single oral dose per gavage after 4 hrs by Resazurin microtiter assay; type: functional; details: read-out: GI
How it was run: (§2)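 The microemulsion was 10% cholesterol, 10% phosphatidylcholine/sodium oleate/polyoxyl 40 hydrogenated castor oil (3:6:8) and 80% phosphate buffer pH 7.4. Plasma taken at 0.3, 1, 2 or 4 h was tested by REMA for % Mtb growth inhibition, and plasma level was estimated against the in-vitro REMA MIC.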

[14] = Stability of the compound in PBS assessed as parent compound remaining at pH 5.5 after 24 hrs by HPLC-UV analysis; type: physicochemical; details: read-out: Stability
[15] = target: T1, Cytochrome P450 2B6 (Homo sapiens, UniProt P20813); assay: Inhibition of CYP2B6 in human liver microsomes in presence of NADPH by LC-MS/MS analysis; type: ADME
T1 sequence (P20813 whole entry): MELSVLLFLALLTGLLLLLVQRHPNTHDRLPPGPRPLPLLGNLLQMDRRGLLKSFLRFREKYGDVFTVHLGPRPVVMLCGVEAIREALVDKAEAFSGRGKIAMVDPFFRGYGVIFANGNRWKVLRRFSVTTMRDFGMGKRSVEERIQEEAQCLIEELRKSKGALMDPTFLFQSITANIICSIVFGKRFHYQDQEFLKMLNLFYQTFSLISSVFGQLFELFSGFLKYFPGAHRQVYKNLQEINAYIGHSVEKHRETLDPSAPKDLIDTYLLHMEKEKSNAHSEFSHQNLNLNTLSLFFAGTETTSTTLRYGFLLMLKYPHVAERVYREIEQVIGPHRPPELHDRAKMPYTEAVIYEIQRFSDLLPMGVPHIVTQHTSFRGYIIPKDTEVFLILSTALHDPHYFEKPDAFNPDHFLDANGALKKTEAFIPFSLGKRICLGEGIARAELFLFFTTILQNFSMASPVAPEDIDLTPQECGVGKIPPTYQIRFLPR

[16] = tested on: Mus musculus; assay: Toxicity in BALB/c mouse assessed as change in liver weight at 200 mg/kg, po qd administered via gavage after 10 days; type: organism-based; details: in vivo, 240 h; how it was run: as §1
[17] = n-Octanol/water partition coefficient, log P of the compound by HPLC analysis; type: physicochemical
How it was run: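 Log P from n-octanol/water partition coefficient determined by HPLC method.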

[18] = Apparent permeability from basolateral to apical side in human Caco2 cells by LC-MS/MS analysis; type: ADME, cell-based; details: caco-2
How it was run: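 Caco-2 monolayer permeability measured in both directions (apical-to-basolateral and basolateral-to-apical); result given as apparent permeability coefficient Papp in cm/s.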

[19] = target: T2, Cytochrome P450 2C8 (Homo sapiens, UniProt P10632); assay: Inhibition of CYP2C8 in human liver microsomes in presence of NADPH by LC-MS/MS analysis; type: ADME
T2 sequence (P10632 whole entry): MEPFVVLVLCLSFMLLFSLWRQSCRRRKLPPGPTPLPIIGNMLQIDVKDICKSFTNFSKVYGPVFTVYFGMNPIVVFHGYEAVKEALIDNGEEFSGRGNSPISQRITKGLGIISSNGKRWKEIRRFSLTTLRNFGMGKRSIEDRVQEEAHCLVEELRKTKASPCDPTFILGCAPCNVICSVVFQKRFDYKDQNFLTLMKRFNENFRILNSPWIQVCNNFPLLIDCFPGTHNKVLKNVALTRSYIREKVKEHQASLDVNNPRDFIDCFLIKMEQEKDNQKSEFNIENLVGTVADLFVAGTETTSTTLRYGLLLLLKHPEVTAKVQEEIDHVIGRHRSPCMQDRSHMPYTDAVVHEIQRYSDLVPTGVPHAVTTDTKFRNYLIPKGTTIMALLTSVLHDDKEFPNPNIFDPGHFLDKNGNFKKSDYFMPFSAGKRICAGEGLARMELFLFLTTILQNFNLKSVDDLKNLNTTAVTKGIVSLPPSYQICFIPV

[20] = Stability of the compound in PBS assessed as parent compound remaining at pH 7.4 after 24 hrs by HPLC-UV analysis; type: physicochemical; details: read-out: Stability
[21] = tested on: Mus musculus; assay: Hepatotoxicity in BALB/c mouse assessed as change in liver morphology at 200 mg/kg, po qd administered via gavage after 10 days by hematoxylin and eosin staining based analysis; type: toxicity, organism-based; details: in vivo, 240 h
How it was run: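 BALB/c mice dosed orally by gavage once daily at 200 mg/kg; liver and kidney sections stained with H&E and examined for tissue morphology.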

[22] = tested on: Mycobacterium tuberculosis; assay: Antitubercular activity against Mycobacterium tuberculosis H37Rv ATCC 27294 in presence of 4% fetal bovine serum; type: functional
[23] = Fraction unbound in human plasma at 5 uM by LC-MS/MS analysis; type: ADME, cell-free
[24] = tested on: Mycobacterium tuberculosis; assay: Growth inhibition of Mycobacterium tuberculosis H37Rv exposed to plasma from BALB/c mouse treated with 300 mg/kg, po administered through microemulsion vehicle as single oral dose per gavage after 0.3 hrs by Resazurin microtiter assay; type: functional; details: read-out: GI; how it was run: as §2
[25] = Chemical stability in PBS at pH 7.4 assessed as drug degradation after 10 hrs by HPLC-UV analysis; type: physicochemical; details: read-out: Drug degradation

Cytochrome P450 3A4, sequence (P08684 whole entry): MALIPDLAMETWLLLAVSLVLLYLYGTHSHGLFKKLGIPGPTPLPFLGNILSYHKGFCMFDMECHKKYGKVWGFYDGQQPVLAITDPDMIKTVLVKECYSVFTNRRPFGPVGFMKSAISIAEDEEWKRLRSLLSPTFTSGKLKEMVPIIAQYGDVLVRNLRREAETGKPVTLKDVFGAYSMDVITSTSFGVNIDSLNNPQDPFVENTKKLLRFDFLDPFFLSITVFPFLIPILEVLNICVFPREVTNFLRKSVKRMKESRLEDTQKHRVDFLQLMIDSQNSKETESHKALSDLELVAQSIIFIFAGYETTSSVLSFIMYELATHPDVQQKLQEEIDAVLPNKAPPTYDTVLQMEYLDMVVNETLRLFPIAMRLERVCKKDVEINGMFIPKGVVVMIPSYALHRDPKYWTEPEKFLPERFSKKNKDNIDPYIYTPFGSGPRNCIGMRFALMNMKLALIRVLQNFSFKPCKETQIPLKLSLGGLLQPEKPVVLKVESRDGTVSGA

Question: With `O=C(N/N=C/c1ccc2no[n+]([O-])c2c1)c1ccncc1` as the molecule, how does the IC50 [1] read?
Answer: Its IC50 is > 20 µM.

Question: What about the Activity [2] of the same molecule?
Answer: Its Activity is “Active”.

Question: What about the MIC90 [3] of the same molecule?
Answer: The MIC90 was 11.8 µM.

Question: And the Activity [4]?
Answer: Its Activity is “Active”.

Question: And the Activity [5]?
Answer: Its Activity is “Active”.

Question: What about the Activity [6] of the same molecule?
Answer: Its Activity is “inactive”.

Question: And the Activity [7]?
Answer: Its Activity is “Non-Toxic”.

Question: And the Activity [8]?
Answer: The Activity was “Non-Toxic”.

Question: What about the MIC90 [9] of the same molecule?
Answer: The MIC90 was 1.1 to 5.84 µM (≈ 0.312 to 1.65 µg/mL).

Question: What about the MIC90 [10] of the same molecule?
Answer: The MIC90 was 3.41 µM (≈ 0.966 µg/mL).

Question: What about the MIC90 [11] of the same molecule?
Answer: Its MIC90 is 5.47 µM (≈ 1.55 µg/mL).

Question: And the Activity [12]?
Answer: Its Activity is “Non-Toxic”.

Question: What about the inhibition in vivo at 300 mg/kg [13] of the same molecule?
Answer: The inhibition in vivo at 300 mg/kg was 51.3%.

Question: What about the remaining at 24 h [14] of the same molecule?
Answer: The remaining at 24 h was 67%.

Question: And the IC50 [15]?
Answer: Its IC50 is > 20 µM.

Question: And the Activity [16]?
Answer: The Activity was “Non-Toxic”.

Question: What about the logP [17] of the same molecule?
Answer: The logP was 1.5.

Question: And the Papp [18]?
Answer: Its Papp is 3.9 ×10⁻⁶ cm/s.

Question: And the IC50 [19]?
Answer: The IC50 was > 20 µM.

Question: And the remaining at 24 h [20]?
Answer: Its remaining at 24 h is 75%.

Question: What about the Activity [21] of the same molecule?
Answer: Its Activity is “Non-Toxic”.

Question: And the MIC90 [22]?
Answer: The MIC90 was 9.81 µM.

Question: And the fraction unbound at 5 µM [23]?
Answer: Its fraction unbound at 5 µM is 0.465.

Question: And the inhibition in vivo at 300 mg/kg [24]?
Answer: The inhibition in vivo at 300 mg/kg was 65.7%.

Question: What about the degraded at 10 h [25] of the same molecule?
Answer: The degraded at 10 h was 20%.
